Calls of active or inactive are those of the source. The rule behind the calls is not given here.
Assays:
Mus musculus = species: Mus musculus; assay: Compound was tested for inhibition of mouse connective tissue cell (L) growth at a concentration of 100 uM; format: functional; conditions: for inhibition at 100 µM: Mus musculus
Method in brief: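 D-98 (human sternal marrow) and L (mouse connective tissue) cells were cultured with compound at 100 µM, and growth inhibition was reported as %. Procedure per earlier publication.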

D98 (Homo sapiens) = assay: Compound was tested for inhibition of human sternal marrow cell (D98) growth at a concentration of 100 uM
EL4 = assay: Inhibition of lymphocyte-mediated cytolysis at a concentration of 100 uM in [51Cr]- labelled EL4 leukemia cells; format: functional; conditions: Mus musculus
Rattus norvegicus [1] = assay: Dose required to produce an acute inflammatory response of the algal poly saccharide carrageenan into the pleural cavity of rat; IA is Inactive at 9 mg/kg; format: functional, organism-based; set-up: dose 9 mg/kg
Rattus norvegicus [2] = species: Rattus norvegicus; assay: Dose required to produce an acute inflammatory response of the algal poly saccharide carrageenan into the pleural cavity of rat.; format: functional
Rattus norvegicus [3] = assay: Dose required to produce an acute inflammatory response of the algal poly saccharide carrageenan into the pleural cavity of rat; IA is Inactive at 6 mg/kg; format: functional, organism-based; set-up: dose 6 mg/kg

C[C@H]1OC(n2cnc3c(N)nccc32)[C@H](O)[C@@H]1O (stereo partly drawn)
inhibition at 100 µM (Mus musculus): 4%
inhibition (D98 (Homo sapiens)): 18%
inhibition at 100 µM (EL4): 32%
ED50 (Rattus norvegicus [1]): inactive

[N-]=[N+]=Nc1nccc2c1ncn2C1O[C@H](CO)[C@@H](O)[C@H]1O (stereo partly drawn)
inhibition at 100 µM (Mus musculus): 8%
inhibition (D98 (Homo sapiens)): 4%
inhibition at 100 µM (EL4): < 5%
ED50 (Rattus norvegicus [2]): > 9 mg/kg

CNc1nccc2c1ncn2C1O[C@H](CO)[C@@H](O)[C@H]1O (stereo partly drawn)
inhibition at 100 µM (Mus musculus): 21%
ED50 (Rattus norvegicus [3]): inactive
inhibition (D98 (Homo sapiens)): 8%
inhibition at 100 µM (EL4): 11%

OC[C@H]1O[C@@H](n2cnc3c(SCc4ccccc4)nccc32)C[C@@H]1O
inhibition at 100 µM (Mus musculus): 19%
inhibition (D98 (Homo sapiens)): 18%
inhibition at 100 µM (EL4): 11%
ED50 (Rattus norvegicus [1]): inactive

OC[C@H]1O[C@@H](n2cnc3cnccc32)[C@H](O)[C@@H]1O (stereo in doubt; 17) [listing 1 of 2 here]
Inhibition (Mus musculus): 3%

CCCCCCNc1nccc2c1ncn2C1O[C@H](CO)[C@@H](O)[C@H]1O (stereo partly drawn)
inhibition at 100 µM (Mus musculus): 41%
ED50 (Rattus norvegicus [3]): inactive
inhibition (D98 (Homo sapiens)): 8%
inhibition at 100 µM (EL4): 14%

[N-]=[N+]=Nc1nccc2c1ncn2[C@H]1C[C@H](O)[C@@H](CO)O1
inhibition at 100 µM (Mus musculus): 12%
inhibition (D98 (Homo sapiens)): 4%
inhibition at 100 µM (EL4): 13%
ED50 (Rattus norvegicus [1]): inactive

CN(C)c1nccc2c1ncn2[C@H]1C[C@H](O)[C@@H](CO)O1
inhibition at 100 µM (Mus musculus): 6%
inhibition (D98 (Homo sapiens)): 0%
inhibition at 100 µM (EL4): < 5%
ED50 (Rattus norvegicus [2]): > 9 mg/kg

OC[C@H]1O[C@@H](n2cnc3c(NCc4ccccc4)nccc32)C[C@@H]1O
inhibition at 100 µM (Mus musculus): 37%
inhibition (D98 (Homo sapiens)): 18%
inhibition at 100 µM (EL4): 8%
ED50 (Rattus norvegicus [2]): > 9 mg/kg

CN(C)c1[nH]ccc2ncnc1-2
inhibition at 100 µM (Mus musculus): 21%
inhibition (D98 (Homo sapiens)): 8%
inhibition at 100 µM (EL4): 25%
ED50 (Rattus norvegicus [2]): 9 mg/kg

CSc1nccc2c1ncn2C1O[C@H](CO)[C@@H](O)[C@H]1O (stereo partly drawn)
inhibition at 100 µM (Mus musculus): 40%
inhibition (D98 (Homo sapiens)): 24%
inhibition at 100 µM (EL4): < 5%
ED50 (Rattus norvegicus [1]): inactive

OC[C@H]1O[C@@H](n2cnc3cnccc32)C[C@@H]1O
inhibition at 100 µM (Mus musculus): 0%
inhibition (D98 (Homo sapiens)): 6%
inhibition at 100 µM (EL4): < 5%
ED50 (Rattus norvegicus [2]): > 9 mg/kg

OC[C@H]1O[C@@H](n2cnc3c(Cl)nccc32)C[C@@H]1O
inhibition at 100 µM (Mus musculus): 25%
inhibition (D98 (Homo sapiens)): 5%
inhibition at 100 µM (EL4): < 5%
ED50 (Rattus norvegicus [1]): inactive

CCNc1[nH]ccc2ncnc1-2
inhibition at 100 µM (Mus musculus): 11%
ED50 (Rattus norvegicus [3]): inactive
inhibition (D98 (Homo sapiens)): 3%
inhibition at 100 µM (EL4): < 5%

[N-]=[N+]=Nc1nccc2ncn([C@H]3C[C@H](O)[C@@H](CO)O3)c12
inhibition at 100 µM (Mus musculus): 2%
inhibition (D98 (Homo sapiens)): 14%
inhibition at 100 µM (EL4): < 5%
ED50 (Rattus norvegicus [2]): > 9 mg/kg

c1ccc(Nc2[nH]ccc3ncnc2-3)cc1
inhibition at 100 µM (Mus musculus): 34%
inhibition (D98 (Homo sapiens)): 12%
inhibition at 100 µM (EL4): 26%
ED50 (Rattus norvegicus [1]): inactive

OCCNc1nccc2c1ncn2C1O[C@H](CO)[C@@H](O)[C@H]1O (stereo partly drawn)
inhibition at 100 µM (Mus musculus): 3%
ED50 (Rattus norvegicus [3]): inactive
inhibition (D98 (Homo sapiens)): 0%
inhibition at 100 µM (EL4): 6%

Nc1[nH]ccc2ncnc1-2
inhibition at 100 µM (Mus musculus): 24%
inhibition (D98 (Homo sapiens)): 60%
inhibition at 100 µM (EL4): < 5%
ED50 (Rattus norvegicus [2]): 8 mg/kg

[O-][n+]1ccc2c(c1)ncn2[C@H]1C[C@H](O)[C@@H](CO)O1
inhibition at 100 µM (Mus musculus): 13%
inhibition (D98 (Homo sapiens)): 0%
inhibition at 100 µM (EL4): < 5%
ED50 (Rattus norvegicus [1]): inactive

Sc1[nH]ccc2ncnc1-2
inhibition at 100 µM (Mus musculus): 38%
inhibition (D98 (Homo sapiens)): 26%
inhibition at 100 µM (EL4): < 5%
ED50 (Rattus norvegicus [2]): 8 mg/kg

OC[C@H]1O[C@@H](n2cnc3cnccc32)[C@H](O)[C@@H]1O (stereo in doubt; 16) [listing 1 of 2 here]
Inhibition (Mus musculus): 8%
inhibition at 100 µM (EL4): < 5%

[O-][n+]1ccc2c(c1)ncn2C1O[C@H](CO)[C@@H](O)[C@H]1O (stereo partly drawn)
inhibition at 100 µM (Mus musculus): 3%
inhibition (D98 (Homo sapiens)): 5%
inhibition at 100 µM (EL4): < 5%
ED50 (Rattus norvegicus [1]): inactive

OC[C@H]1OC(n2cnc3c(NCc4ccccc4)nccc32)[C@H](O)[C@@H]1O (stereo partly drawn)
inhibition at 100 µM (Mus musculus): 38%
inhibition (D98 (Homo sapiens)): 32%
inhibition at 100 µM (EL4): 5%
ED50 (Rattus norvegicus [2]): > 9 mg/kg

OC[C@H]1OC(n2cnc3c(S)nccc32)[C@H](O)[C@@H]1O (stereo partly drawn)
inhibition at 100 µM (Mus musculus): 3%
inhibition (D98 (Homo sapiens)): 6%
inhibition at 100 µM (EL4): < 5%
ED50 (Rattus norvegicus [2]): 9 mg/kg

[O-][n+]1ccc2[nH]cnc2c1
inhibition at 100 µM (Mus musculus): 1%
inhibition (D98 (Homo sapiens)): 3%
inhibition at 100 µM (EL4): 5%
ED50 (Rattus norvegicus [2]): > 9 mg/kg

OCCNc1[nH]ccc2ncnc1-2
inhibition at 100 µM (Mus musculus): 16%
inhibition (D98 (Homo sapiens)): 3%
inhibition at 100 µM (EL4): < 5%
ED50 (Rattus norvegicus [2]): > 9 mg/kg

CC1OC(n2cnc3c(N)nccc32)CC1O (stereo not drawn)
inhibition at 100 µM (Mus musculus): 12%
inhibition (D98 (Homo sapiens)): 3%
inhibition at 100 µM (EL4): 25%
ED50 (Rattus norvegicus [1]): inactive

[N-]=[N+]=Nc1[nH]ccc2ncnc1-2
inhibition at 100 µM (Mus musculus): 20%
inhibition (D98 (Homo sapiens)): 20%
inhibition at 100 µM (EL4): < 5%
ED50 (Rattus norvegicus [1]): inactive

Nc1nccc2c1ncn2[C@H]1C[C@H](O)[C@@H](CO)O1
inhibition at 100 µM (Mus musculus): 0%
inhibition (D98 (Homo sapiens)): 18%
inhibition at 100 µM (EL4): 89%
ED50 (Rattus norvegicus [2]): 10 mg/kg

OC[C@H]1O[C@@H](n2cnc3c(S)nccc32)C[C@@H]1O
inhibition at 100 µM (Mus musculus): 8%
inhibition (D98 (Homo sapiens)): 10%
inhibition at 100 µM (EL4): < 5%
ED50 (Rattus norvegicus [1]): inactive

c1ccc(CSc2[nH]ccc3ncnc2-3)cc1
inhibition at 100 µM (Mus musculus): 54%
inhibition (D98 (Homo sapiens)): 26%
inhibition at 100 µM (EL4): 20%
ED50 (Rattus norvegicus [2]): > 9 mg/kg

Nc1nccc2c1ncn2[C@@H]1O[C@H](CO)[C@@H](O)[C@H]1O
inhibition at 100 µM (Mus musculus): 49%
inhibition (D98 (Homo sapiens)): 56%
inhibition at 100 µM (EL4): 80%
ED50 (Rattus norvegicus [2]): 3 mg/kg

c1ccc(CNc2[nH]ccc3ncnc2-3)cc1
inhibition at 100 µM (Mus musculus): 68%
inhibition (D98 (Homo sapiens)): 75%
inhibition at 100 µM (EL4): 57%
ED50 (Rattus norvegicus [2]): 9 mg/kg

OC[C@H]1O[C@@H](n2cnc3cnccc32)[C@H](O)[C@@H]1O (stereo in doubt; 17) [listing 2 of 2 here]
inhibition (D98 (Homo sapiens)): 1%
ED50 (Rattus norvegicus [1]): inactive

OC[C@H]1OC(n2cnc3c(Cl)nccc32)[C@H](O)[C@@H]1O (stereo partly drawn)
inhibition at 100 µM (Mus musculus): 27%
inhibition (D98 (Homo sapiens)): 76%
inhibition at 100 µM (EL4): < 5%
ED50 (Rattus norvegicus [1]): inactive

CN(C)c1nccc2c1ncn2C1O[C@H](CO)[C@@H](O)[C@H]1O (stereo partly drawn)
inhibition at 100 µM (Mus musculus): 14%
inhibition (D98 (Homo sapiens)): 0%
inhibition at 100 µM (EL4): 10%
ED50 (Rattus norvegicus [2]): > 9 mg/kg

CSc1[nH]ccc2ncnc1-2
inhibition at 100 µM (Mus musculus): 11%
inhibition (D98 (Homo sapiens)): 4%
inhibition at 100 µM (EL4): < 5%
ED50 (Rattus norvegicus [2]): 9 mg/kg

OC[C@H]1OC(n2cnc3c(SCc4ccccc4)nccc32)[C@H](O)[C@@H]1O (stereo partly drawn)
inhibition at 100 µM (Mus musculus): 43%
inhibition (D98 (Homo sapiens)): 30%
inhibition at 100 µM (EL4): 30%
ED50 (Rattus norvegicus [2]): 9 mg/kg

CSc1nccc2c1ncn2[C@H]1C[C@H](O)[C@@H](CO)O1
inhibition at 100 µM (Mus musculus): 30%
inhibition (D98 (Homo sapiens)): 36%
inhibition at 100 µM (EL4): < 5%
ED50 (Rattus norvegicus [2]): > 9 mg/kg

c1cc2[nH]cnc2cn1
inhibition at 100 µM (Mus musculus): 12%
inhibition (D98 (Homo sapiens)): 0%
inhibition at 100 µM (EL4): < 5%
ED50 (Rattus norvegicus [2]): > 9 mg/kg

Clc1[nH]ccc2ncnc1-2
inhibition at 100 µM (Mus musculus): 29%
inhibition (D98 (Homo sapiens)): 6%
inhibition at 100 µM (EL4): < 5%
ED50 (Rattus norvegicus [2]): > 9 mg/kg

OC[C@H]1OC(n2cnc3c(Nc4ccccc4)nccc32)[C@H](O)[C@@H]1O (stereo partly drawn)
inhibition at 100 µM (Mus musculus): 18%
inhibition (D98 (Homo sapiens)): 4%
inhibition at 100 µM (EL4): 10%
ED50 (Rattus norvegicus [2]): > 9 mg/kg

OC[C@H]1O[C@@H](n2cnc3cnccc32)[C@H](O)[C@@H]1O (stereo in doubt; 16) [listing 2 of 2 here]
inhibition (D98 (Homo sapiens)): 13%
ED50 (Rattus norvegicus [1]): inactive

From ChEMBL document CHEMBL1123202, “Imidazo[4,5-c]pyridines (3-deazapurines) and their nucleosides as immunosuppressive and antiinflammatory agents” (1986)
